For orientation: inhibition means how much of the control response was suppressed.

This note sets out measurements from ChEMBL document CHEMBL5653631, “A Potent and Selective ULK1 Inhibitor Suppresses Autophagy and Sensitizes Cancer Cells to Nutrient Stress” (iScience, 2018).

Assay [1] concerns the target T1, Interleukin-1 receptor-associated kinase 4 (Homo sapiens) (UniProt Q9NWZ3).
T1 sequence (whole entry): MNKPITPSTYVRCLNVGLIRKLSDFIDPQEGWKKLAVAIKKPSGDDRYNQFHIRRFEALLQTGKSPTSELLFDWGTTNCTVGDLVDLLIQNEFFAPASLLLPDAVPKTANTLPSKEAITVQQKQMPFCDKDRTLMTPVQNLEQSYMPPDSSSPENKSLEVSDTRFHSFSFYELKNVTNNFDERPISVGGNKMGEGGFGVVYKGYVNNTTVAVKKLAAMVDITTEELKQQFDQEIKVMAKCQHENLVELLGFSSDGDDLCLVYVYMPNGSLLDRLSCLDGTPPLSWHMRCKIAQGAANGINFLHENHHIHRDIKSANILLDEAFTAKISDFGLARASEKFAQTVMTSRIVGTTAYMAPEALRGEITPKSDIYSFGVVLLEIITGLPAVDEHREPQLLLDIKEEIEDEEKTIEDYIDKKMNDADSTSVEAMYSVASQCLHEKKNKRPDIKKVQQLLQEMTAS
Description: Inhibition of human recombinant IRAK4 at 15 nM in presence of ATP by radiometric assay relative to control.

Assay [2] deals with T2, Mitogen-activated protein kinase kinase kinase 5 (Homo sapiens) (UniProt Q99683).
T2 sequence (whole entry): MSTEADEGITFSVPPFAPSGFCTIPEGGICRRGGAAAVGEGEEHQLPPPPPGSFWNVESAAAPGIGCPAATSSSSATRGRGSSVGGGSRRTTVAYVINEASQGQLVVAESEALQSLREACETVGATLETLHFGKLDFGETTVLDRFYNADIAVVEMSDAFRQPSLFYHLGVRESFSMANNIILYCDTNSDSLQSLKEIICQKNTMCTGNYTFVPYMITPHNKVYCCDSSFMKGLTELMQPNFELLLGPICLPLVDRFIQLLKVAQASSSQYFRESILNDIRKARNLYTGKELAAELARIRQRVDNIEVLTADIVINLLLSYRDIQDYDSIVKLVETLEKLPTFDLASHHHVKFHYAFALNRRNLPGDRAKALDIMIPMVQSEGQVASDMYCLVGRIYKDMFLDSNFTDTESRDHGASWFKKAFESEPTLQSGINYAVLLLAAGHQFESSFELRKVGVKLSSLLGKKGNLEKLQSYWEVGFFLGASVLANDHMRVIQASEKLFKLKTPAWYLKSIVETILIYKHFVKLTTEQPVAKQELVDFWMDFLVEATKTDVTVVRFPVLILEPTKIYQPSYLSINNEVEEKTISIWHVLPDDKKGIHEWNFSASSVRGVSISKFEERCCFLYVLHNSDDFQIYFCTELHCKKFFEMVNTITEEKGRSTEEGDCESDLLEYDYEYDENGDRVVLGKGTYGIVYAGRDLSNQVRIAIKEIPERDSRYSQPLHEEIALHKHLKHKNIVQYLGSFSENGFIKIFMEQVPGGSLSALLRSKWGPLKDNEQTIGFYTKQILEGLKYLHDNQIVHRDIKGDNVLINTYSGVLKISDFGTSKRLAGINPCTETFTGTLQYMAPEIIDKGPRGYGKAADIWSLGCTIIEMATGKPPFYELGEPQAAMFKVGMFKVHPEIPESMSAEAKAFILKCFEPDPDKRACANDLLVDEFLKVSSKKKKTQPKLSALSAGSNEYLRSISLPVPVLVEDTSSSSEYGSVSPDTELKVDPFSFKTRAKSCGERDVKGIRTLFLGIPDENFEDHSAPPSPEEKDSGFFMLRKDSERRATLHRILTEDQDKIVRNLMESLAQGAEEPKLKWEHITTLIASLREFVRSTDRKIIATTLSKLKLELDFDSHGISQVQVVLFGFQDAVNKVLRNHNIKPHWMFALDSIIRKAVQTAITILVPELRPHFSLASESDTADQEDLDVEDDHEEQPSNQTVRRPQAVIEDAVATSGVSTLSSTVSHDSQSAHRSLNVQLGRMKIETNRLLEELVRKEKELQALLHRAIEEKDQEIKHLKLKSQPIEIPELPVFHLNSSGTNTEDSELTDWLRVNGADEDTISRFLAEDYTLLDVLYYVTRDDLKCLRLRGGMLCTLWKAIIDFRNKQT
Description: Inhibition of human recombinant MAP3K5 at 40 nM related to control ULK1.

In assay [3] the target is Myosin light chain kinase 2, skeletal/cardiac muscle (Homo sapiens) (UniProt Q9H1R3). Description: Inhibition of human recombinant skMLCK at 40 nM related to control ULK1.
Chain of Myosin light chain kinase 2, skeletal/cardiac muscle (Homo sapiens) (Q9H1R3 whole entry): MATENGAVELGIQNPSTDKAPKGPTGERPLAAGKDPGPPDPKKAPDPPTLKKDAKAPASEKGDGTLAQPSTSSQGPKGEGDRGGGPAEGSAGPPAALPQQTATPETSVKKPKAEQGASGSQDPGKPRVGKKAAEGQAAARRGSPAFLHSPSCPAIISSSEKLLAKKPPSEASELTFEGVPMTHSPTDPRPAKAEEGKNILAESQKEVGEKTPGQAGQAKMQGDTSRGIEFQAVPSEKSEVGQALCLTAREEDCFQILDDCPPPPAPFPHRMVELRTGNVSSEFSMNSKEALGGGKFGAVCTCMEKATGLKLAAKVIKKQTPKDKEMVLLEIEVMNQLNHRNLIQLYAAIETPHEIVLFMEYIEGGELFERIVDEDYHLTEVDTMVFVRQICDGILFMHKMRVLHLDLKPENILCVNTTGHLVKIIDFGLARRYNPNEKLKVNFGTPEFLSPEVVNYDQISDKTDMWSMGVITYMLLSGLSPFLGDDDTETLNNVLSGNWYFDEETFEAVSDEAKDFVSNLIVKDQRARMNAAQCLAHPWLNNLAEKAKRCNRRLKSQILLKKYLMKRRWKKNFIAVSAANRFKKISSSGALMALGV
Assay [4] deals with Bone morphogenetic protein receptor type-1B (Homo sapiens) (UniProt O00238). Nature of the assay: Inhibition of human recombinant BMPR1B at 500 nM in presence of ATP by radiometric assay relative to control. Summed up:
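Part of a radiometric in vitro activity panel of 327 recombinant human kinases. Each kinase was tested in duplicate at one inhibitor concentration. Activity remaining was expressed as a percentage of the vehicle control, and percent inhibition was taken as 100 minus that value.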

For assay [5], the target named is T3, Activin receptor type-1B (Homo sapiens) (UniProt P36896).
T3 sequence (whole entry): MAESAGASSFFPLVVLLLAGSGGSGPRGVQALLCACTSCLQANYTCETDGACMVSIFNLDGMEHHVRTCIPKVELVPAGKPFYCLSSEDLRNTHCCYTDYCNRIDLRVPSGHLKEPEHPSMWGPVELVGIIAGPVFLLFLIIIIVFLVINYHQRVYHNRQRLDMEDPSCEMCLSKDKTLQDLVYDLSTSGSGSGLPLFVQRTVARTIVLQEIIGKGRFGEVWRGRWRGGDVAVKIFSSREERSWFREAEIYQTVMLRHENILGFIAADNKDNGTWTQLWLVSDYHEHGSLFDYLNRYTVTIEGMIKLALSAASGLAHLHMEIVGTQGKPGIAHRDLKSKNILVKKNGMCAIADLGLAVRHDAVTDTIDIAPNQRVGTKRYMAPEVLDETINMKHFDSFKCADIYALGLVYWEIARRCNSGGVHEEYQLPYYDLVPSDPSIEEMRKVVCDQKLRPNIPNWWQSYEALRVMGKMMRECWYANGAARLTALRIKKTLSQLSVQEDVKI
Description: Inhibition of human recombinant ALK4 at 500 nM related to control ULK1. A digest of the protocol: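 Panel of 327 recombinant human kinases, each assayed in vitro by radiometric activity assay in duplicate at a single inhibitor concentration per compound, chosen with reference to its ULK1 inhibition. Activity remaining was expressed as percent of vehicle control, and percent inhibition was calculated as 100 minus percent activity remaining.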

Chain of Bone morphogenetic protein receptor type-1B (Homo sapiens) (O00238 whole entry): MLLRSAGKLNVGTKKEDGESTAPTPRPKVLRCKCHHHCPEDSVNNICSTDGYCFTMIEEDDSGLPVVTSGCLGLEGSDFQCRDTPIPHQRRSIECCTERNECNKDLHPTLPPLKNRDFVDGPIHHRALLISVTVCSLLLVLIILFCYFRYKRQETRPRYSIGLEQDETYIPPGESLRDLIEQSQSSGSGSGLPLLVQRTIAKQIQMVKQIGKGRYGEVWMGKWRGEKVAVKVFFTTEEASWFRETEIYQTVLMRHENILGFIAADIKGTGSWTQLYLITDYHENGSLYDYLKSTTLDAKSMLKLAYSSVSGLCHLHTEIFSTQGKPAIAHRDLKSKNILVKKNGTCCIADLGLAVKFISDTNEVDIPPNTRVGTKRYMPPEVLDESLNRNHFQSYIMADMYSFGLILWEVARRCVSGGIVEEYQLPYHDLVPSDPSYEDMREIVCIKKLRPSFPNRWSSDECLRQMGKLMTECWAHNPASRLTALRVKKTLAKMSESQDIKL

With `CC(C)[C@H](NC(=O)c1cc(-c2cnn3cc(-c4ccc(OCCN5CCCCC5)cc4)cnc23)cs1)C(F)(F)F`, in assay [1], the inhibition came to 0%.

In the case of `O=C(N[C@@H](C1CC1)C(F)(F)F)c1cc(-c2cnn3cc(-c4ccc(F)cc4)cnc23)cs1`, the fold change (FC) in assay [2] and in assay [3] was 0 each time.

Take `CNC(=O)c1ccccc1Oc1nc(Nc2cc(OC)c(OC)c(OC)c2)ncc1Br`: the inhibition in assay [4] was found to be 0%. Further, in assay [5], the fold change (FC) was found to be 0.2.
